Paper PMC11617931 (Molecular Therapy. Nucleic Acids, 2024)
Bridge positions count the residues as written; N and C are the ends. Ends that are not written are not given here.

Assays:
[1] = system: differentiated CF pHBECs cultured at ALI; assay type: cell-based, human; settings: average of three replicates, first to last round; 1,000 vg/cell
How it was run: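 Pooled T7 CX7C phage libraries were diluted in DPBS (no Ca2+/Mg2+) to 3.3 × 10^5 PFU/µL, giving 1,000 vg/cell, and applied to ALI-differentiated CF pHBECs pooled from seven donors (3.3 × 10^4 cells/insert). Incubation was 16 h at 37°C in round 1 and 1 h in round 5. Lysate was spun at 14,000 × g for 10 min and the supernatant titered by double-layer plaque assay. Output was pooled as input for the next round. Cout/Cin change was taken from three replicates, unpaired t test.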

[2] = system: mucus-producing differentiated CF pHBECs cultured at ALI; experiment: Validation of phage clone uptake by standard double-layer plaque assay; assay type: cell-based, human; settings: Cout/Cin, 1 h, 37°C, n = 3
How it was run: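 Clones were sequence-verified from BL21 E. coli plaques and amplified in liquid BL21 culture. Each clone (3.3 × 10^7 PFU in 100 µL DPBS) was applied apically to ALI-differentiated CF pHBECs for 1 h at 37°C. Cells were washed with elution buffer and DPBS, lysed with M-PER, and spun at 14,000 × g. Internalized phage in the supernatant were titered by double-layer plaque assay as Cout/Cin. Controls were peptide-less WT phage, naive library, and CPS phage.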

[3] = 3.3 × 10^7 PFU apical, p < 0.005

How did the “increase in Cout/Cin after five rounds of selection” value [1] turn out when CXXXXXXXC (disulfide) [CX7C T7 library] was run?
Its value is 380 fold.

With “CTSTRKKQC (disulfide 1-9 (inferred)) [Clone C]” as the sequence, how does the “uptake compared to insertless wild-type (WT) control and CPS control” value [2] read?
The value was “significantly improved uptake”.

And the “improvement in uptake compared to naive library” value ([2]; 3.3 × 10^7 PFU apical, p < 0.0005)?
The value was roughly 454 fold.

And the “improvement in uptake compared to WT” value [2, 3]?
The value was 56 fold.

What about the “improvement in uptake compared to clone CPS” value [2, 3] of the same sequence?
Its value is 50 fold.
